Test results from ChEMBL document CHEMBL4033737, “Anti-mycobacterial alkaloids, cyclic 3-alkyl pyridinium dimers, from the Indonesian marine sponge Haliclona sp” (2017).
Structures can show the parent of a compound that is named as a salt. The source made the active and inactive calls. The rule behind the calls is not given here.

Assays:
[1] = tested on: Mycolicibacterium smegmatis; assay: Antibacterial activity against Mycobacterium smegmatis NBRC 3207 at 1 ug/disc incubated at 37 degC for 2 days by paper disc method; assay type: functional
In short: (§1)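 M. smegmatis NBRC 3207 kept as 20% glycerol stock at -80°C. Grown in Middlebrook 7H9 with 0.05% polysorbate 80, 0.5% glycerol and 10% OADC at 37°C for 2 days, then adjusted to 1.0×10^8 CFU/mL and spread on the same medium with 1.5% agar. Sample in CH3OH dried onto 6 mm discs, plated at 37°C for 2 days, inhibition zone read (mm). Controls: streptomycin sulfate 5 µg/disc, CH3OH.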

[2] = tested on: Mycolicibacterium smegmatis; assay: Antibacterial activity against Mycobacterium smegmatis NBRC 3207 at 5 ug/disc incubated at 37 degC for 2 days by paper disc method; assay type: functional; details: for zone of inhibition at 5 µg/disc: NBRC 3207, 48 h, read-out: IZ; in short: as §1
[3] = tested on: Mycolicibacterium smegmatis; assay: Antibacterial activity against Mycobacterium smegmatis NBRC 3207 at 10 ug/disc incubated at 37 degC for 2 days by paper disc method; assay type: functional; details: NBRC 3207, 48 h, read-out: IZ; in short: as §1
[4] = tested on: Mycolicibacterium smegmatis; assay: Antibacterial activity against Mycobacterium smegmatis NBRC 3207 incubated at 37 degC for 2 days by paper disc method; assay type: functional; in short: as §1
[5] = biological target: Dual specificity protein phosphatase 3 (Homo sapiens) (UniProt P51452); assay: Inhibition of VHR (unknown origin) at 18 uM pre-incubated for 10 mins before pNPP substrate addition and measured after 30 mins
In short: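 VHR (1.0 µg/mL stock) in 50 mM citrate buffer pH 6.0 with 0.1 M NaCl, 1 mM DTT and 1 mM EDTA. Sample in CH3OH added, preincubated 10 min at 37°C. pNPP added (4.0 mM stock), 30 min at 37°C, stopped with NaOH, A405 read. % inhibition computed against enzyme-free blank and sample-free control. Three duplicate experiments. Oleanolic acid as positive control.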

[6] = biological target: Dual specificity protein phosphatase 3 (Homo sapiens) (UniProt P51452); assay: Inhibition of VHR (unknown origin) at 17 uM pre-incubated for 10 mins before pNPP substrate addition and measured after 30 mins
In short: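 Enzyme at 1.0 µg/mL stock, in 50 mM citrate buffer pH 6.0 with 0.1 M NaCl, 1 mM DTT and 1 mM EDTA. Sample in methanol preincubated 10 min at 37°C. pNPP (4.0 mM stock) then added, 30 min at 37°C, stopped with NaOH. Absorbance read at 405 nm. % inhibition from blank- and no-sample-control-corrected readings. Three duplicate experiments. Oleanolic acid positive control.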

Sequence of Dual specificity protein phosphatase 3 (Homo sapiens) (P51452 whole entry, looked up): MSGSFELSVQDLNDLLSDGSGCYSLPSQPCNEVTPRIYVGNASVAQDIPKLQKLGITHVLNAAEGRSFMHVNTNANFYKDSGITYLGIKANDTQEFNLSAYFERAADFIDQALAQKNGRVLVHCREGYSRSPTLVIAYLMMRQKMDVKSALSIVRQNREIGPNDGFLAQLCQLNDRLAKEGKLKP

inhibition [6] [%] | Compound | inhibition zone (IZ) [1] | zone of inhibition at 5 µg/disc [2] [mm] | zone of inhibition at 10 µg/disc [3] [mm] | growth inhibition (GI) [4] | inhibition [5] [%] | inhibition zone (IZ) [2] | zone of inhibition at 1 µg/disc ([1]; NBRC 3207, 48 h, read-out: IZ) [mm]
– | c1cc2c[n+](c1)CCCCCCCCCCCCCCc1ccc[n+](c1)CCCCCCCCCCCCC2 [CYCLOSTELLETAMINES E] | inactive | 7 | 12 | Dose-dependent effect | – | – | –
– | c1cc2c[n+](c1)CCCCCCCCCCCCCCc1ccc[n+](c1)CCCCCCCCCCCCCC2 [CYCLOSTELLETAMINES F] | inactive | 8 | 12 | Dose-dependent effect | 38 | – | –
– | c1cc2c[n+](c1)CCCCCCCCCCCCCc1ccc[n+](c1)CCCCCCCCCCCC2 [CYCLOSTELLETAMINES B] | inactive | – | 8 | Dose-dependent effect | – | inactive | –
– | c1cc2c[n+](c1)CCCCCCCCCCCCc1ccc[n+](c1)CCCCCCCCCCCC2 [CYCLOSTELLETAMINES A] | inactive | 9 | 14 | Dose-dependent effect | – | – | –
– | C1=C/CC[n+]2cccc(c2)CCCCCCCCCCCC[n+]2cccc(c2)CCCCCCCCCC/1 | inactive | 10 | 17 | Dose-dependent effect | – | – | –
– | c1cc2c[n+](c1)CCCCCCCCCCCCCc1ccc[n+](c1)CCCCCCCCCCCCC2 | inactive | – | 8 | Dose-dependent effect | – | inactive | –
– | C1=C/CC[n+]2cccc(c2)CCCCCCCCCCCCCC[n+]2cccc(c2)CCCCCCCCCC/1 | inactive | 7 | 10 | Dose-dependent effect | – | – | –
– | CN[C@@H]1[C@H](O[C@H]2[C@H](O[C@H]3[C@H](O)[C@@H](O)[C@H](N=C(N)N)[C@@H](O)[C@@H]3N=C(N)N)O[C@@H](C)[C@]2(O)C=O)O[C@@H](CO)[C@H](O)[C@H]1O [STREPTOMYCIN SULFATE] | – | 35 | – | – | – | – | 20
28 | c1cc2c[n+](c1)CCCCCCCCCCCCCCCc1ccc[n+](c1)CCCCCCCCCCCCCC2 | inactive | 9 | 13 | Dose-dependent effect | – | – | –
